Legend:
Mus musculus [1] = test: In Vivo detection in Mice plasma after oral administration of 58.33 mg/kg detected in the form of AZT 5`-P after 24 hr; format: functional, organism-based; parameters: dose 58.33 mg/kg
Mus musculus [2] = test: In Vivo detection in Mice plasma after oral administration of 58.33 mg/kg detected in the form of AZT phosphodiester 3 after 0.5 hr; format: functional, organism-based; parameters: dose 58.33 mg/kg
How it was run: (§1)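 Male Swiss mice (18–20 g, six weeks old) given the test substance or vehicle ([…]) by gavage as a 3 mM solution (1.5 µmol/mouse). Aortic blood was collected into heparinized tubes at 0.5–48 h and centrifuged at 13000g for 10 min. Plasma was stored at -22 °C and analysed by HPLC. Three mice were used per time point, in triplicate. Values were not corrected for recovery.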

Mus musculus [3] = test: In Vivo detection of total AZT in Mice plasma after oral administration of 58.33 mg/kg after 4 hr; format: functional, organism-based; parameters: dose 58.33 mg/kg; how it was run: as §1
Mus musculus [4] = test: In Vivo detection in Mice brains after oral administration of 58.33 mg/kg detected in the form of AZT phosphodiester 3 after 2 hr; format: functional
Mus musculus [5] = test: In Vivo detection in Mice brains after oral administration of 58.33 mg/kg detected in the form of AZT 5`-P after 2 hr; format: functional
Mus musculus [6] = test: In Vivo detection of total AZT in Mice plasma after oral administration of 58.33 mg/kg after 48 hr; format: functional, organism-based; parameters: dose 58.33 mg/kg; how it was run: as §1
Mus musculus [7] = test: In Vivo detection in Mice plasma after oral administration of 58.33 mg/kg detected in the form of AZT 5`-P after 0.5 hr; format: functional, organism-based; parameters: dose 58.33 mg/kg
Mus musculus [8] = species: Mus musculus; test: In Vitro detection by Gray and Whittaker method for the total internal nucleoside; format: functional
How it was run: (§2)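 Crude synaptosomes from three mouse brains were prepared by Gray–Whittaker homogenization in 10% sucrose buffered with 5 mM Tris-HCl, pH 7.4. The 7000g pellet was resuspended and incubated with each nucleoside at 3 mM for 15 min at 37 °C, stopped by cold 10-fold dilution and washed twice. Internal nucleoside was extracted in acetonitrile–water (3:1) and measured by HPLC.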

Mus musculus [9] = test: In Vivo detection in Mice plasma after oral administration of 58.33 mg/kg detected in the form of AZT phosphodiester 2 after 1 hr; format: functional, organism-based; parameters: dose 58.33 mg/kg; how it was run: as §1
Mus musculus [10] = test: In Vivo detection in Mice plasma after oral administration of 58.33 mg/kg detected in the form of AZT phosphodiester 2 after 4 hr; format: functional, organism-based; parameters: dose 58.33 mg/kg; how it was run: as §1
Mus musculus [11] = test: In Vivo detection in Mice plasma after oral administration of 58.33 mg/kg detected in the form of AZT 5`-P after 4 hr; format: functional, organism-based; parameters: dose 58.33 mg/kg
Mus musculus [12] = test: In Vivo detection in Mice brains after oral administration of 58.33 mg/kg detected in the form of AZT phosphodiester 2 after 1 hr; format: functional
Mus musculus [13] = test: In Vivo detection in Mice brains after oral administration of 58.33 mg/kg detected in the form of AZT after 1 hr; format: functional
Mus musculus [14] = test: In Vivo detection in Mice plasma after oral administration of 58.33 mg/kg detected in the form of AZT phosphodiester 3 after 4 hr; format: functional, organism-based; parameters: dose 58.33 mg/kg; how it was run: as §1
Mus musculus [15] = test: In Vivo detection in Mice plasma after oral administration of 58.33 mg/kg detected in the form of AZT phosphodiester 2 after 24 hr; format: functional, organism-based; parameters: dose 58.33 mg/kg; how it was run: as §1
Mus musculus [16] = test: In Vivo detection in Mice plasma after oral administration of 58.33 mg/kg detected in the form of AZT after 0.5 hr; format: functional, organism-based; parameters: dose 58.33 mg/kg
Mus musculus [17] = test: In Vivo detection in Mice plasma after oral administration of 58.33 mg/kg detected in the form of AZT after 1 hr; format: functional, organism-based; parameters: dose 58.33 mg/kg
Mus musculus [18] = species: Mus musculus; test: In Vitro detection by Gray and Whittaker method for % of internalization by comparing with external nucleoside of 2000 nM/g; format: functional; how it was run: as §2
Mus musculus [19] = test: In Vivo detection in Mice brains after oral administration of 58.33 mg/kg detected in the form of AZT phosphodiester 3 after 48 hr; format: functional
Mus musculus [20] = test: In Vivo detection in Mice brains after oral administration of 58.33 mg/kg detected in the form of AZT after 0.5 hr; format: functional
Mus musculus [21] = test: In Vivo detection in Mice plasma after oral administration of 58.33 mg/kg detected in the form of AZT phosphodiester 3 after 24 hr; format: functional, organism-based; parameters: dose 58.33 mg/kg; how it was run: as §1
Mus musculus [22] = test: In Vivo detection in Mice plasma after oral administration of 58.33 mg/kg detected in the form of AZT after 24 hr; format: functional, organism-based; parameters: dose 58.33 mg/kg
Mus musculus [23] = test: In Vivo detection in Mice plasma after oral administration of 58.33 mg/kg detected in the form of AZT phosphodiester 2 after 2 hr; format: functional, organism-based; parameters: dose 58.33 mg/kg; how it was run: as §1
Mus musculus [24] = test: In Vivo detection in Mice brains after oral administration of 20 mg/kg detected in the form of AZT phosphodiester 2 after 48 hr; format: functional
Mus musculus [25] = test: In Vivo detection of total AZT in Mice brains after oral administration of 41.63 mg/kg after 24 hr; format: functional
How it was run: (§3)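 Male Swiss mice (18–20 g) dosed orally with a 3 mM solution in […] vehicle; decapitated at 0.5–48 h. Brains were homogenized in acetonitrile-water (3:1), centrifuged at 6000g for 40 min at 4 °C, lyophilized, redissolved in water and filtered (0.45 µm). Reversed-phase C18 column-switching HPLC with diode-array detection; standard spiking; vehicle-fed controls. Three mice per point, triplicates.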

Mus musculus [26] = test: In Vivo detection in Mice brains after oral administration of 41.63 mg/kg detected in the form of AZT after 4 hr; format: functional
Mus musculus [27] = test: In Vivo detection in Mice brains after oral administration of 41.63 mg/kg detected in the form of AZT phosphodiester 2 after 1 hr; format: functional
Mus musculus [28] = test: In Vivo detection in Mice brains after oral administration of 41.63 mg/kg detected in the form of AZT 5`-P after 48 hr; format: functional
Mus musculus [29] = test: In Vivo detection in Mice plasma after oral administration of 41.63 mg/kg detected in the form of AZT after 8 hr; format: functional, organism-based; parameters: dose 41.63 mg/kg
Mus musculus [30] = test: In Vivo detection in Mice plasma after oral administration of 41.63 mg/kg detected in the form of AZT 5`-P after 1 hr; format: functional, organism-based; parameters: dose 41.63 mg/kg
Mus musculus [31] = test: In Vivo detection in Mice plasma after oral administration of 41.63 mg/kg detected in the form of AZT 5`-P after 0.5 hr; format: functional, organism-based; parameters: dose 41.63 mg/kg
Mus musculus [32] = test: In Vivo detection in Mice brains after oral administration of 41.63 mg/kg detected in the form of AZT 5`-P after 8 hr; format: functional
Mus musculus [33] = test: In Vivo detection in Mice brains after oral administration of 41.63 mg/kg detected in the form of AZT phosphodiester 2 after 2 hr; format: functional
Mus musculus [34] = test: In Vivo detection of total AZT in Mice brains after oral administration of 41.63 mg/kg after 48 hr; format: functional; how it was run: as §3
Mus musculus [35] = test: In Vivo detection of total AZT in Mice plasma after oral administration of 41.63 mg/kg after 0.5 hr; format: functional, organism-based; parameters: dose 41.63 mg/kg; how it was run: as §1
Mus musculus [36] = test: In Vivo detection in Mice brains after oral administration of 41.63 mg/kg detected in the form of AZT 5`-P after 2 hr; format: functional
Mus musculus [37] = test: In Vivo detection in Mice brains after oral administration of 41.63 mg/kg detected in the form of AZT after 1 hr; format: functional
Mus musculus [38] = test: In Vivo detection of total AZT in Mice brains after oral administration of 41.63 mg/kg after 8 hr; format: functional; how it was run: as §3

## CCCCCCCCCCCCCCCCOP(=O)(OCCO[C@H]1O[C@H](CO)[C@@H](O)[C@H](O)[C@@H]1O)OCC1OC(n2cc(C)c(=O)[nH]c2=O)CC1N=[N+]=[N-] (stereo not given in full)
Mus musculus [1]
  Plasma content: 28.5 nM ml-1
Mus musculus [2]
  Plasma content: 0 nM ml-1
Mus musculus [3]
  Plasma content: 5.3 nM ml-1
Mus musculus [4]
  Brain content: 0 nmol/g
Mus musculus [5]
  Brain content: 133 nmol/g
Mus musculus [6]
  Plasma content: 14.2 nM ml-1
Mus musculus [7]
  Plasma content: 12.1 nM ml-1
Mus musculus [8]
  Brain content: 567.8 nM/g
Mus musculus [9]
  Plasma content: 0 nM ml-1
Mus musculus [10]
  Plasma content: 0 nM ml-1
Mus musculus [11]
  Plasma content: 3 nM ml-1
Mus musculus [12]
  Brain content: 8.5 nmol/g
Mus musculus [13]
  Brain content: 1.5 nmol/g
Mus musculus [14]
  Plasma content: 0 nM ml-1
Mus musculus [15]
  Plasma content: 0 nM ml-1
Mus musculus [16]
  Plasma content: 1.6 nM ml-1
Mus musculus [17]
  Plasma content: 1.3 nM ml-1
Mus musculus [18]
  Internalisation: 6.24%
Mus musculus [19]
  Brain content: 0 nmol/g
Mus musculus [20]
  Brain content: 1.5 nmol/g
Mus musculus [21]
  Plasma content: 0 nM ml-1
Mus musculus [22]
  Plasma content: 0 nM ml-1
Mus musculus [23]
  Plasma content: 0 nM ml-1

## Cc1cn([C@H]2C[C@H](N=[N+]=[N-])[C@@H](COP(=O)(O)OCCO[C@H]3O[C@H](CO)[C@@H](O)[C@H](O)[C@@H]3O)O2)c(=O)[nH]c1=O
Mus musculus [24]
  Brain content: 2.5 nM ml-1
Mus musculus [25]
  Brain content: 61.8 nM ml-1
Mus musculus [26]
  Brain content: 0.9 nmol/g
Mus musculus [27]
  Brain content: 16.5 nM ml-1
Mus musculus [28]
  Brain content: 48.5 nmol/g
Mus musculus [8]
  Brain content: 8.3 nM/g
Mus musculus [29]
  Plasma content: 0 nM ml-1
Mus musculus [30]
  Plasma content: 20 nM ml-1
Mus musculus [31]
  Plasma content: 20.4 nM ml-1
Mus musculus [32]
  Brain content: 33.3 nmol/g
Mus musculus [33]
  Brain content: 5.2 nM ml-1
Mus musculus [34]
  Brain content: 51.8 nM ml-1
Mus musculus [35]
  Plasma content: 56.5 nM ml-1
Mus musculus [36]
  Brain content: 19.8 nM ml-1
Mus musculus [18]
  Internalisation: 0.1%
Mus musculus [37]
  Brain content: 1.9 nmol/g
Mus musculus [38]
  Brain content: 43.1 nM ml-1
